Assay results gathered from unrelated publications.
Lines come from different studies, so protocols differ.
Organism: Klebsiella pneumoniae
Observed: microbial growth

| Compound | test | test system | conditions | MIC |
| --- | --- | --- | --- | --- |
| CN(C)[C@@H]1C(O)=C(C(N)=O)C(=O)[C@@]2(O)C(O)=C3C(=O)c4c(O)cccc4[C@@](C)(O)[C@H]3C[C@@H]12 | broth dilution | ATCC10031 | 12 h | 0.13 µg/mL |
| [H]/N=C(\N/C(=N/[H])NCCCCCCNC(=N)NC(=N)Nc1ccc(Cl)cc1)Nc1ccc(Cl)cc1 |  | ATCC4352 |  | 1 µM |
| C[C@H]1COc2c(N3CCN(C)CC3)c(F)cc3c(=O)c(C(=O)O)cn1c23 | broth dilution | ATCC43816 |  | < 0.5 µg/mL |
| CN(C)[C@@H]1C(O)=C(C(N)=O)C(=O)[C@@]2(O)C(O)=C3C(=O)c4c(O)cccc4[C@@](C)(O)[C@H]3C[C@@H]12 | broth dilution | ATCC27736 | 16 h | 3.1 µM |
| CCN1CCN(C(=O)N[C@@H](C(=O)N[C@@H]2C(=O)N3[C@@H]2SC(C)(C)[C@@H]3C(=O)O)c2ccccc2)C(=O)C1=O | broth dilution | ATCC43816 |  | 4 µg/mL |
| CO/N=C(\C(=O)N[C@@H]1C(=O)N2C(C(=O)O)=CCS[C@H]12)c1csc(N)n1 | broth dilution | ATCC13883 |  | 0.125 µg/mL |
| CCCCCCCCN=c1ccn(CCCCCCCCCCn2ccc(=NCCCCCCCC)cc2)cc1 |  | ATCC4352 |  | 0.5 µM |
| CCCCCCC#Cc1cncc(-c2nnc(SCc3ccc(Cl)cc3)n2CCCN)c1 | broth dilution | DSM30104 |  | 32 µg/mL |
| Cc1nnc(SCC2=C(C(=O)O)N3C(=O)[C@@H](NC(=O)Cn4cnnn4)[C@H]3SC2)s1 | broth dilution | ATCC43816 |  | 1 µg/mL |
| CCCCCCC#Cc1cncc(-c2nnc(SCc3ccc([N+](=O)[O-])o3)n2CCCN)c1 | broth dilution | DSM30104 |  | > 64 µg/mL |
| Cc1onc(-c2ccccc2)c1C(=O)N[C@@H]1C(=O)N2[C@@H]1SC(C)(C)[C@@H]2C(=O)O | broth dilution | ATCC700603 |  | 8 µg/mL |
| CC[C@H]1OC(=O)[C@H](C)[C@@H](O[C@H]2C[C@@](C)(OC)[C@@H](O)[C@H](C)O2)[C@H](C)[C@@H](O[C@@H]2O[C@H](C)C[C@H](N(C)C)[C@H]2O)[C@](C)(O)C[C@@H](C)CN(C)[C@H](C)[C@@H](O)[C@]1(C)O | broth dilution | ATCC13883 |  | 1 µg/mL |
| C[C@@H](O)[C@H]1C(=O)N2C(C(=O)O)=C(S[C@@H]3CN[C@H](C(=O)N(C)C)C3)[C@H](C)[C@H]12 | broth dilution | ATCC43816 |  | < 0.5 µg/mL |
| [H]/N=C(/N)N[C@H]1[C@H](O)[C@@H](O)[C@H](O[C@@H]2O[C@@H](C)[C@](O)(C=O)[C@H]2O[C@@H]2O[C@@H](CO)[C@H](O)[C@@H](O)[C@@H]2NC)[C@@H](N/C(N)=N\[H])[C@@H]1O | broth dilution | ATCC700603 |  | > 512 µg/mL |
| CN(C)c1cc(NC(=O)CNC(C)(C)C)c(O)c2c1C[C@H]1C[C@H]3[C@H](N(C)C)C(O)=C(C(N)=O)C(=O)[C@@]3(O)C(O)=C1C2=O | broth dilution | ATCC43816 |  | < 0.5 µg/mL |
| CCCCCCC#Cc1cncc(-c2nnc(SCc3cc([N+](=O)[O-])cc([N+](=O)[O-])c3)n2CCOC2OC(CN)C(O)C2O)c1 (stereo not drawn) | broth dilution | DSM30104 |  | > 64 µg/mL |
| CC1(C)S[C@@H]2[C@H](NC(=O)[C@H](N)c3ccccc3)C(=O)N2[C@H]1C(=O)O | broth dilution | ATCC13883 |  | > 64 µg/mL |
| CO/N=C(\C(=O)N[C@@H]1C(=O)N2C(C(=O)O)=C(CSc3nc(=O)c(=O)[nH]n3C)CS[C@H]12)c1csc(N)n1 | broth dilution | ATCC700603 |  | > 512 µg/mL |
| CCCCCCC#Cc1cncc(-c2nnc(SCc3cc([N+](=O)[O-])cc([N+](=O)[O-])c3)n2CCCN)c1 | broth dilution | DSM30104 |  | > 64 µg/mL |
| C[C@@H](O)[C@H]1C(=O)N2C(C(=O)O)=C(S[C@@H]3CN[C@H](C(=O)N(C)C)C3)[C@H](C)[C@H]12 | broth dilution | ATCC13883 |  | 0.125 µg/mL |
| C[C@H]1[C@H](NC(=O)/C(=N\OC(C)(C)C(=O)O)c2csc(N)n2)C(=O)N1S(=O)(=O)O | broth dilution | ATCC43816 |  | < 0.5 µg/mL |
